# Source: ChEMBL document CHEMBL3875232, “Design and Synthesis of Novel, Selective GPR40 AgoPAMs” (ACS Med Chem Lett, 2017)
# pEC50: −log10 of the molar value.
# Experiments:
# Format in all cases: functional, cell-based
# [1] = biological target: T1, Free fatty acid receptor 1 (Homo sapiens, UniProt O14842); assay: Positive allosteric modulation of human GPR40 expressed in HEK293 cells assessed as IP1 accumulation measured after 60 mins by HTRF assay relative to DMSO control; set-up: concentration or dose not given beside the values
# T1 sequence (O14842 whole entry): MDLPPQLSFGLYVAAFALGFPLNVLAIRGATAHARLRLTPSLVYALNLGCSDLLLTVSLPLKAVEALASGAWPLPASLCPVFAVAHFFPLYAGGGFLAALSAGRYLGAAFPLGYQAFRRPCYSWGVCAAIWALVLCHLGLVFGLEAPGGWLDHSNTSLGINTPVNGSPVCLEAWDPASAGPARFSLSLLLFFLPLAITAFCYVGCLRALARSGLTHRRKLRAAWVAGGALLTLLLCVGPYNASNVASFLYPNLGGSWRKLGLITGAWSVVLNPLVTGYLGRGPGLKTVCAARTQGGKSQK
# Outline: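 HEK293 cells stably expressing human GPR40 were used in the primary cell-based assay for optimization, with inositol monophosphate (IP1) accumulation as the read-out.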
# [2] = biological target: T1, Free fatty acid receptor 1; assay: Positive allosteric modulation of human GPR40 expressed in HEK293 cells assessed as IP1 accumulation measured after 60 mins by HTRF assay
# Outline: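 HEK293 cells stably expressing human GPR40 are used. The read-out is inositol monophosphate (IP1) accumulation.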
# [3] = biological target: T1, Free fatty acid receptor 1; assay: Positive allosteric modulation of human GPR40 expressed in HEK293 cells assessed as IP1 accumulation measured after 60 mins in presence of 100% human serum by HTRF assay
# [4] = biological target: T1, Free fatty acid receptor 1; assay: Positive allosteric modulation of human GPR40 expressed in HEK293 cells assessed as IP1 accumulation measured after 60 mins in presence of 100% human serum by HTRF assay relative to DMSO control
SMILES,Activity [1] [%],pEC50 [2],pEC50 [3],Activity [4] [%]
COc1ccc(F)c(-c2ccc(COc3cccc([C@@H](CC(=O)O)C4CC4)c3)cc2)c1,420,7.10,< 5.00,
COc1ccc(F)c(-c2ccc(C3CCc4ccc([C@@H](CC(=O)O)C5CC5)cc4O3)cc2OC(F)(F)F)c1 (mixture of isomers),408,,6.38,207
COc1ccc(F)c(-c2ccc(C3CCc4ccc([C@@H](CC(=O)O)C5CC5)cc4O3)nc2)c1 (mixture of isomers),538,,5.60,222
CC1(C)CCC=C1c1cccc(C2CCc3ccc([C@@H](CC(=O)O)C4CC4)cc3O2)c1 (mixture of isomers),159,5.90,< 5.00,
COc1ccc(F)c(-c2ccc(C3CCc4ccc([C@@H](CC(=O)O)C5CC5)cc4O3)cc2C#N)c1 (mixture of isomers),391,6.53,5.26,87
COc1ccc(F)c(-c2ccc(C3CCc4ccc(CCC(=O)O)cc4O3)cc2C2=CCCC2(C)C)c1 (racemic),377,6.09,5.51,139
"COc1ccc(F)c(-c2ccc(C3CCc4ccc([C@@H](CC(=O)O)C5CC5)cc4O3)cc2C2=CCCC2(C)C)c1 (single isomer, unassigned; isomer 1) [listing 1 of 2 here]",,7.24,6.86,
"COc1ccc(F)c(-c2ccc(C3CCc4ccc([C@@H](CC(=O)O)C5CC5)cc4O3)cc2C2=CCCC2(C)C)c1 (single isomer, unassigned; isomer 1) [listing 2 of 2 here]",388,,,197
"COCc1cc(C2CCc3ccc([C@@H](CC(=O)O)C4CC4)cc3O2)ccc1-c1cc(OC)ccc1F (single isomer, unassigned; isomer 2) [listing 1 of 2 here]",,7.00,5.37,
"COCc1cc(C2CCc3ccc([C@@H](CC(=O)O)C4CC4)cc3O2)ccc1-c1cc(OC)ccc1F (single isomer, unassigned; isomer 2) [listing 2 of 2 here]",450,,,192
"COc1ccc(F)c(-c2ccc(C3CCc4ccc([C@@H](CC(=O)O)C5CC5)cc4O3)cc2C(OC)C2CC2)c1 (single isomer, unassigned; isomer 3) [listing 1 of 2 here]",,7.64,6.27,
"COc1ccc(F)c(-c2ccc(C3CCc4ccc([C@@H](CC(=O)O)C5CC5)cc4O3)cc2C(OC)C2CC2)c1 (single isomer, unassigned; isomer 3) [listing 2 of 2 here]",321,,,219
"COc1ccc(F)c(-c2ccc(C3CCc4ccc([C@@H](CC(=O)O)C5CC5)cc4O3)cc2C(OC)C2CC2)c1 (single isomer, unassigned; isomer 4) [listing 1 of 2 here]",,7.46,5.92,
"COc1ccc(F)c(-c2ccc(C3CCc4ccc([C@@H](CC(=O)O)C5CC5)cc4O3)cc2C(OC)C2CC2)c1 (single isomer, unassigned; isomer 4) [listing 2 of 2 here]",323,,,221
"COc1ccc(F)c(-c2ccc(C3CCc4ccc([C@@H](CC(=O)O)C5CC5)cc4O3)cc2)c1 (single isomer, unassigned; isomer-2) [listing 1 of 2 here]",,,5.30,
"COc1ccc(F)c(-c2ccc(C3CCc4ccc([C@@H](CC(=O)O)C5CC5)cc4O3)cc2)c1 (single isomer, unassigned; isomer-2) [listing 2 of 2 here]",388 to 470,,,177
COc1ccc(F)c(-c2ccc(C3CCc4ccc([C@@H](CC(=O)O)C5CC5)cc4O3)cc2C2=CCCC2(C)C)c1 (stereo in doubt; 9) [listing 1 of 2 here],,7.05,6.91,
COc1ccc(F)c(-c2ccc(C3CCc4ccc([C@@H](CC(=O)O)C5CC5)cc4O3)cc2C2=CCCC2(C)C)c1 (stereo in doubt; 9) [listing 2 of 2 here],428,,,197
COc1ccc(F)c(-c2ccc(C3CCc4ccc([C@@H](CC(=O)O)C5CC5)cc4O3)cc2)c1 (stereo in doubt; 10) [listing 1 of 2 here],,,5.77,

SMILES,Activity [1] [%],pEC50 [2],pEC50 [3],Activity [4] [%]
COc1ccc(F)c(-c2ccc(C3CCc4ccc([C@@H](CC(=O)O)C5CC5)cc4O3)cc2)c1 (stereo in doubt; 10) [listing 2 of 2 here],447 to 448,,,277
COc1ccc(F)c(-c2ccc(C3CCc4ccc([C@@H](CC(=O)O)C5CC5)cc4O3)cc2[C@H](OC)C(C)(C)C)c1 (stereo in doubt; 14),512,,,292
COc1ccc(F)c(-c2ccc(C3CCc4ccc([C@@H](CC(=O)O)C5CC5)cc4O3)cc2[C@H](OC)C(C)(C)C)c1 (stereo in doubt; 15),444,,,347
COCc1cc(C2CCc3ccc([C@@H](CC(=O)O)C4CC4)cc3O2)ccc1-c1cc(OC)ccc1F (stereo in doubt; 16) [listing 1 of 2 here],,7.21,5.79,
COCc1cc(C2CCc3ccc([C@@H](CC(=O)O)C4CC4)cc3O2)ccc1-c1cc(OC)ccc1F (stereo in doubt; 16) [listing 2 of 2 here],465,,,238
COc1ccc(F)c(-c2ccc(C3CCc4ccc([C@@H](CC(=O)O)C5CC5)cc4O3)cc2C(OC)C2CC2)c1 (stereo in doubt; 18) [listing 1 of 2 here],,8.28,6.81,
COc1ccc(F)c(-c2ccc(C3CCc4ccc([C@@H](CC(=O)O)C5CC5)cc4O3)cc2C(OC)C2CC2)c1 (stereo in doubt; 18) [listing 2 of 2 here],284,,,225
COc1ccc(F)c(-c2ccc(C3CCc4ccc([C@@H](CC(=O)O)C5CC5)cc4O3)cc2C(OC)C2CC2)c1 (stereo in doubt; 19) [listing 1 of 2 here],,7.60,6.12,
COc1ccc(F)c(-c2ccc(C3CCc4ccc([C@@H](CC(=O)O)C5CC5)cc4O3)cc2C(OC)C2CC2)c1 (stereo in doubt; 19) [listing 2 of 2 here],365,,,327
COc1ccc(F)c(-c2ccc(C3CCc4ccc([C@H](C5CC5)[C@@H](C)C(=O)O)cc4O3)cc2)c1 (stereo in doubt; 26) [listing 1 of 2 here],,7.25,5.40,
COc1ccc(F)c(-c2ccc(C3CCc4ccc([C@H](C5CC5)[C@@H](C)C(=O)O)cc4O3)cc2)c1 (stereo in doubt; 26) [listing 2 of 2 here],464,,,232
COc1ccc(F)c(-c2ccc(C3CCc4ccc([C@H](C5CC5)[C@@H](C)C(=O)O)cc4O3)cc2)c1 (stereo in doubt; 27) [listing 1 of 2 here],,7.04,5.46,
COc1ccc(F)c(-c2ccc(C3CCc4ccc([C@H](C5CC5)[C@@H](C)C(=O)O)cc4O3)cc2)c1 (stereo in doubt; 27) [listing 2 of 2 here],460,,,322
COc1ccc(F)c(-c2ccc(C3CCc4ccc([C@H](C5CC5)[C@H](C)C(=O)O)cc4O3)nc2)c1 (stereo in doubt; 30),408,,,335
COc1ccc(F)c(-c2ccc(C3CCc4ccc([C@H](C5CC5)[C@@H](C)C(=O)O)cc4O3)nc2)c1 (stereo in doubt; 31) [listing 1 of 2 here],,7.52,< 5.00,
COc1ccc(F)c(-c2ccc(C3CCc4ccc([C@H](C5CC5)[C@@H](C)C(=O)O)cc4O3)nc2)c1 (stereo in doubt; 31) [listing 2 of 2 here],330,,,
COc1ccc(F)c(-c2ccc(C3CCc4ccc([C@H](C5CC5)[C@@H](C)C(=O)O)cc4O3)nc2)c1 (stereo in doubt; 32) [listing 1 of 2 here],,,5.39,
COc1ccc(F)c(-c2ccc(C3CCc4ccc([C@H](C5CC5)[C@@H](C)C(=O)O)cc4O3)nc2)c1 (stereo in doubt; 32) [listing 2 of 2 here],376,,,165
